Assay results taken from ChEMBL document CHEMBL1132105, “Substituted analogues of GV150526 as potent glycine binding site antagonists in animal models of cerebral ischemia” (J Med Chem, 1999).

What was measured:
Albumin = Albumin (Rattus norvegicus, UniProt P02770); experiment: Binding to rat serum albumin
Rattus norvegicus [1] = experiment: Preischemic effect of the compound in the MACo model in rats measured 24 hr after occlusion at an intravenous dose of 0.1 mg/kg.; format: functional
Summary of the method: (§1)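 Permanent distal MCA electrocoagulation in male Sprague-Dawley rats (280-350 g) under chloral hydrate (400 mg/kg ip), normothermic; compound iv 5 min before occlusion, in 3% DMSO in water. At 24 h, 0.5 mm coronal slices stained with 2% TTC (37 °C, 20 min); infarct volume by trapezoidal rule, n = 8; reduction vs vehicle.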

[2] = Inhibition of binding of [3H]CPP in presence of glutamate to glutamate binding site of N-methyl-D-aspartate glutamate receptor in synaptic membranes of rat cerebral cortex; format: cell membranes
Rattus norvegicus [3] = experiment: Preischemic effect of the compound in the MACo model in rats measured 24 h after occlusion at an intravenous dose of 1 mg/kg.; format: functional; summary of the method: as §1
Rattus norvegicus [4] = experiment: Preischemic effect of the compound in the MACo model in rats measured 24 hr after occlusion at an intravenous dose of 3 mg/kg.; format: functional; summary of the method: as §1
[5] = Effective dose was evaluated; format: functional
Mus musculus [6] = experiment: Inhibition of NMDA-induced convulsions in mice by the compound when administered by intravenous route; format: functional
Summary of the method: (§2)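 Male CD-1 mice (18-29 g); test compound given iv (1 min) or po (1 h) before icv NMDA (1 nmol/mouse). Animals observed 30 min for generalized seizures and scored protected if none occurred. Percentage protected per group recorded; ED50 estimated with 95% confidence limits.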

Rattus norvegicus [7] = experiment: Preischemic effect of the compound in the MACo model in rats measured 24 hr after occlusion at an intravenous dose of 0.3 mg/kg.; format: functional; summary of the method: as §1
Rattus norvegicus [8] = experiment: Postischemic effect of the compound in the MACo model in rats measured 24 hr after occlusion at an intravenous dose of 1 mg/kg.; format: functional
Summary of the method: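 Male Sprague-Dawley rats (280-350 g), permanent distal MCA electrocoagulation under chloral hydrate; single iv bolus 1 mg/kg given 6 h after occlusion, vehicle 3% DMSO in water. Infarct volume from TTC-stained 0.5 mm coronal slices 24 h after occlusion, trapezoidal rule, n = 8.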

Mus musculus [9] = experiment: Inhibition of NMDA-induced convulsions in mice by the compound when administered by peroral route; format: functional; conditions: po; summary of the method: as §2
Rattus norvegicus [10] = species: Rattus norvegicus; experiment: Percent damage reduction; format: functional; design: concentration or dose not given beside the values; summary of the method: as §1
[11] = target: Glutamate receptor ionotropic, AMPA (Rattus norvegicus, UniProt P19490+P19491+P19492+P19493); experiment: Inhibition of binding of [3H]AMPA to Ionotropic glutamate receptor AMPA in synaptic membranes of rat cerebral cortex; format: cell membranes
Summary of the method: (§3)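 Rat cortical membrane radioligand binding; compounds from 5 mM DMSO stock tested at five concentrations, 10 nM to 100 µM, with a reference compound as internal control.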

Glutamate NMDA receptor = experiment: Inhibition of [3H]glycine binding to N-methyl-D-aspartate glutamate receptor in synaptic membranes of rat cerebral cortex; format: cell membranes
Summary of the method: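 Crude synaptic membranes from adult rat cerebral cortex; 20 nM [3H]glycine, 50 mM Tris/citrate pH 7.10, 20 min at 4 °C. Seven concentrations in duplicate; stock 5 mM in DMSO. Ki from at least six-point inhibition curves by nonlinear fitting; geometric mean of at least three experiments.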

[12] = target: Glutamate receptor ionotropic, kainate; experiment: Inhibition of binding of [3H]kainate to Ionotropic glutamate receptor kainate in synaptic membranes of rat cerebral cortex; format: cell membranes; summary of the method: as §3

Chain of Albumin (P02770 whole entry): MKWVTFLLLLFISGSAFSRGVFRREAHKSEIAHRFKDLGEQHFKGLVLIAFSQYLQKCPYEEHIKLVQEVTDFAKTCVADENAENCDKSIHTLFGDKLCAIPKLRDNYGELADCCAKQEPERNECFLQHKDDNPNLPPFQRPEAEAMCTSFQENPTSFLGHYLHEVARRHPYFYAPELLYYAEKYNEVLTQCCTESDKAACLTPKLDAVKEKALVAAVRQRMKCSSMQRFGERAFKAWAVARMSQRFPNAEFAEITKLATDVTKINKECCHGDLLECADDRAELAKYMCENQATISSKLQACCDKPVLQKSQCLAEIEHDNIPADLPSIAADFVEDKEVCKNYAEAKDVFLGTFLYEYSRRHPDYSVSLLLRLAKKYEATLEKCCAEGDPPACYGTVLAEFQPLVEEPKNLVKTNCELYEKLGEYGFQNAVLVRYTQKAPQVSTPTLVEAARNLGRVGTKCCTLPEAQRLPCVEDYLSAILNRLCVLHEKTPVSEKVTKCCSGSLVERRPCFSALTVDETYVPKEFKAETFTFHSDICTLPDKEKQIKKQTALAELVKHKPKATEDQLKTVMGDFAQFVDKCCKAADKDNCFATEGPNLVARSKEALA

| Compound | RSA tR (Albumin) | Log Ki (Glutamate NMDA receptor) | further results |
| --- | --- | --- | --- |
| Nc1ccc(NC(=O)/C=C/c2c(C(=O)[O-])[nH]c3cc(Cl)cc(Cl)c23)cc1.[Na+] | 23.2 min | – | – |
| NC(=O)NCc1ccc(NC(=O)/C=C/c2c(C(=O)[O-])[nH]c3cc(Cl)cc(Cl)c23)cc1.[Na+] | 40.7 min | -8.67 | Infarct volume (Rattus norvegicus [1]): 61.9 mm**3; Log Ki [2]: -3.48; Infarct volume (Rattus norvegicus [3]): 38.9 mm**3; Infarct volume (Rattus norvegicus [4]): 27.8 mm**3; ED50 [5]: 0.2 mg/kg; ED50 (Mus musculus [6]): 0.07 mg/kg; Infarct volume (Rattus norvegicus [7]): 36.4 mm**3; Infarct volume (Rattus norvegicus [8]): 54.7 mm**3; ED50 (Mus musculus [9]): 2 mg/kg; damage reduction (Rattus norvegicus [10]): 41% [middle of 5 runs]; Ki [11]: 105 µM; Log Ki [12]: -4.68 |
| O=C(/C=C/c1c(C(=O)[O-])[nH]c2cc(Cl)cc(Cl)c12)NCc1ccccc1.[Na+] | 66.9 min | – | – |
| O=C(O)CNC(=O)NCc1ccc(NC(=O)/C=C/c2c(C(=O)[O-])[nH]c3cc(Cl)cc(Cl)c23)cc1.[Na+] | – | -8.57 | – |
| O=C(/C=C/c1c(C(=O)[O-])[nH]c2cc(Cl)cc(Cl)c12)Nc1ccccc1.[Na+] [GAVESTINEL SODIUM] | 60.1 min | -8.49 | ED50 (Mus musculus [6]): 0.06 mg/kg; ED50 (Mus musculus [9]): 6 mg/kg |
| NC(=O)NCCc1ccc(NC(=O)/C=C/c2c(C(=O)[O-])[nH]c3cc(Cl)cc(Cl)c23)cc1.[Na+] | 33.9 min | -8.2 | ED50 (Mus musculus [6]): 0.14 mg/kg; ED50 (Mus musculus [9]): 17.3 mg/kg |
| O=C(/C=C/c1c(C(=O)[O-])[nH]c2cc(Cl)cc(Cl)c12)NC12CC3CC(CC(C3)C1)C2.[Na+] | 141.2 min | – | – |
| C[C@@H](NC(N)=O)c1ccc(NC(=O)/C=C/c2c(C(=O)[O-])[nH]c3cc(Cl)cc(Cl)c23)cc1.[Na+] | – | -7.93 | – |
| O=C(/C=C/c1c(C(=O)[O-])[nH]c2cc(Cl)cc(Cl)c12)NC1CCCCC1.[Na+] | 25.7 min | – | – |
| O=C(/C=C/c1c(C(=O)[O-])[nH]c2cc(Cl)cc(Cl)c12)Nc1ccc(CNC(=O)Nc2ccccc2)cc1.[Na+] | – | -7.7 | – |
| COc1ccc(NC(=O)NCc2ccc(NC(=O)/C=C/c3c(C(=O)[O-])[nH]c4cc(Cl)cc(Cl)c34)cc2)cc1.[Na+] | – | -7.69 | – |
| O=C(/C=C/c1c(C(=O)[O-])[nH]c2cc(Cl)cc(Cl)c12)Nc1ccc(CNC(=O)NC2CCOCC2)cc1.[Na+] | 29.6 min | -8.15 | – |
| NC(=O)Nc1ccc(NC(=O)/C=C/c2c(C(=O)[O-])[nH]c3cc(Cl)cc(Cl)c23)cc1.[Na+] | 28.3 min | -8.8 | ED50 (Mus musculus [6]): 0.55 mg/kg; ED50 (Mus musculus [9]): 9.6 mg/kg |
| CC/N=C(\S)NCc1ccc(NC(=O)/C=C/c2c(C(=O)[O-])[nH]c3cc(Cl)cc(Cl)c23)cc1.[Na+] | 34.1 min | -7.91 | – |
| O=c1[nH]c2cc(Cl)c(Cl)c([N+](=O)[O-])c2[nH]c1=O [LICOSTINEL] | 12.1 min | – | – |
| O=C(/C=C/c1c(C(=O)[O-])[nH]c2cc(Cl)cc(Cl)c12)Nc1ccc(CNC(=O)NC2CC2)cc1.[Na+] | – | -8.25 | – |
| C[C@H](NC(N)=O)c1ccc(NC(=O)/C=C/c2c(C(=O)[O-])[nH]c3cc(Cl)cc(Cl)c23)cc1.[Na+] | – | -8.2 | – |
| CCNC(=O)NCc1ccc(NC(=O)/C=C/c2c(C(=O)[O-])[nH]c3cc(Cl)cc(Cl)c23)cc1.[Na+] | – | -8.62 | – |
| CC(=O)Nc1ccc(NC(=O)/C=C/c2c(C(=O)[O-])[nH]c3cc(Cl)cc(Cl)c23)cc1.[Na+] | 31.6 min | – | – |
| O=C(/C=C/c1c(C(=O)[O-])[nH]c2cc(Cl)cc(Cl)c12)Nc1ccc(CNC(=O)Nc2cccnc2)cc1.[Na+] | – | -7.83 | – |
